In ChEMBL document CHEMBL1208665, “Discovery of new 1,3,5-triazine scaffolds with potent activity against Mycobacterium tuberculosis H37Rv” (Eur J Med Chem, 2010):
Values after ≈ are worked out from the molar mass of the structure shown.

Key:
[1] = system: Mycobacterium tuberculosis; assay: Antimycobacterial activity against Mycobacterium tuberculosis H37Rv […] after 4 weeks; type: functional
Outline: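 Agar-slant dilution against H37Rv. Compounds from 1.0 mg/mL DMSO stock, two-fold serial dilutions, were incorporated into OADC-supplemented medium (2 mL/tube final) and solidified slanted. Inoculum spread on the surface, incubated 37 °C for 4 weeks. Drug-free tubes served as control. MIC is the lowest concentration giving complete growth inhibition relative to the inoculum used.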

[2] = Cytotoxicity against mouse BMDM after 48 hrs by MTS assay; type: cell-based; conditions: for Activity: bmdm, 48 h
Outline: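 Mouse femur bone marrow was flushed with DMEM + 10% FBS, 15% L-929 conditioned supernatant and non-essential amino acids. Cells were plated at 10⁵/well, medium was changed every 3rd day, and cells were used at day 5. Compounds were added in antibiotic-free FBS-DMEM for 48 h at 37 °C, 5% CO₂. Read-out was MTS, 2 h, A490, with DMSO wells taken as 100% survival.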

[3] = (§1) Cytotoxicity against Vero cells after 24 hrs by MTS assay; type: cell-based; conditions: chlorocebus sabaeus, Vero cells; read-out: MIC
Outline: (§2)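 VERO cells were seeded at 20,000/well in MEM + 10% FBS with antibiotics and left to adhere overnight at 37 °C, 5% CO₂. Compound dilutions were added in MEM + 10% FBS for 24 h, with DMSO as negative control and a known toxic compound as positive control. Read-out was MTS, 2 h, A490, with DMSO wells taken as 100% survival.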

Vero = assay: as §1; type: cell-based; conditions: chlorocebus sabaeus, vero, 24 h; outline: as §2

| Compound | MIC [1] | other results |
| --- | --- | --- |
| CCCNc1nc(NCCC)nc(N2CCCCC2)n1 | 12.5 µg/mL (≈ 44.9 µM) | MCC at 48 h ([2]; BMDM (bone marrow-derived macrophages), read-out: MIC): > 12.5 µg/mL; MCC at 24 h [3]: > 12.5 µg/mL |
| CC(C)(C)Nc1nc(N2CCCc3ccccc32)nc(N2CCCc3ccccc32)n1 | > 12.5 µg/mL |  |
| CCN(CC)CCNc1nc(NCCN(CC)CC)nc(N2CCCc3ccccc32)n1 | > 12.5 µg/mL |  |
| CCN1CCN(c2nc(Nc3nc(SC)cc(-c4cc(OC)c(OC)c(OC)c4)n3)nc(N3CCN(CC)CC3)n2)CC1 | 12.5 µg/mL (≈ 20.5 µM) |  |
| CCCNc1nc(NCCC)nc(Nc2nc(SC)cc(-c3cc(OC)c(OC)c(OC)c3)n2)n1 | > 12.5 µg/mL |  |
| CC(C)(C)Nc1nc(NNC(=O)c2ccncc2)nc(Nc2ccccc2)n1 | > 12.5 µg/mL |  |
| CCCNc1nc(NCCC)nc(Nc2nc(SC)cc(-c3ccc(OC)c(OC)c3)n2)n1 | > 12.5 µg/mL |  |
| CCCNC1COCCN1c1nc(Nc2nc(SC)cc(-c3cc(OC)c(OC)c(OC)c3)n2)nc(N2CCOCC2NCCC)n1 (stereo not drawn) | 12.5 µg/mL (≈ 18.6 µM) |  |
| COc1ccc(-c2cc(SC)nc(Nc3nc(NCCN(C)C)nc(NCCN(C)C)n3)n2)cc1OC | 6.25 µg/mL (≈ 11.8 µM) |  |
| NNC(=O)c1ccncc1 [ISONIAZID] | 0.025 µg/mL (≈ 0.182 µM) | Activity [2]: Non-toxic; Activity (Vero): Non-toxic |
| CCN(CC)CCNc1nc(N2CCc3ccccc3C2)nc(N2CCc3ccccc3C2)n1 | > 12.5 µg/mL |  |
| CN(C)CCNc1nc(NCCN(C)C)nc(N2CCCCC2)n1 | > 12.5 µg/mL |  |
| CCCCNc1nc(NCCCC)nc(Nc2nc(SC)cc(-c3cc(OC)c(OC)c(OC)c3)n2)n1 | > 12.5 µg/mL |  |
| O=C(NNc1nc(Nc2ccccc2)nc(Nc2ccccc2)n1)c1ccncc1 | > 12.5 µg/mL |  |
| CCCNC1COCCN1c1nc(Nc2nc(SC)cc(-c3ccc(OC)c(OC)c3)n2)nc(N2CCOCC2NCCC)n1 (stereo not drawn) | > 12.5 µg/mL |  |
| CN1CCN(c2nc(N3CCCc4ccccc43)nc(N3CCCc4ccccc43)n2)CC1 | > 12.5 µg/mL |  |
| CCCCNc1nc(NNC(=O)c2ccncc2)nc(N2CCc3ccccc3C2)n1 | 3.12 µg/mL (≈ 7.46 µM) | Activity [2]: Non-toxic; Activity (Vero): Non-toxic |
| O=C(NNc1nc(N2CCOCC2)nc(N2CCCc3ccccc32)n1)c1ccncc1 | 3.12 µg/mL (≈ 7.21 µM) | Activity [2]: Non-toxic; Activity (Vero): Non-toxic |
| CCN(CC)CCNc1nc(N2CCCc3ccccc32)nc(N2CCCc3ccccc32)n1 | > 12.5 µg/mL |  |
| O=C(NNc1nc(N2CCc3ccccc3C2)nc(N2CCc3ccccc3C2)n1)c1ccncc1 | 3.12 µg/mL (≈ 6.52 µM) | Activity [2]: Toxic; Activity (Vero): Non-toxic |
| CCCNc1nc(NCCC)nc(N2CCCc3ccccc32)n1 | > 12.5 µg/mL |  |
| CCCCNc1cc(-c2cc(OC)c(OC)c(OC)c2)nc(N)n1 | > 12.5 µg/mL |  |
| O=C(NNc1nc(N2CCCCC2)nc(N2CCCCC2)n1)c1ccncc1 | 6.25 µg/mL (≈ 16.3 µM) |  |
| O=C(NNc1nc(Nc2ncccn2)nc(N2CCCCC2)n1)c1ccncc1 | 3.12 µg/mL (≈ 7.95 µM) | Activity [2]: Non-toxic; Activity (Vero): Non-toxic |
| COc1cc(-c2cc(SC)nc(Nc3nc(N4CCOCC4)nc(N4CCOCC4)n3)n2)cc(OC)c1OC | > 12.5 µg/mL |  |
| CCNc1nc(NCC)nc(N2CCCCC2)n1 | > 12.5 µg/mL |  |

| Compound | MIC [1] | other results |
| --- | --- | --- |
| CC(C)(C)Nc1nc(NC(C)(C)C)nc(N2CCCCC2)n1 | > 12.5 µg/mL |  |
| COc1cc(-c2cc(SC)nc(Nc3nc(NC(C)C)nc(NC(C)C)n3)n2)cc(OC)c1OC | 3.12 µg/mL (≈ 6.23 µM) | Activity [2]: Toxic; Activity (Vero): Toxic |
| CC(C)Nc1nc(NNC(=O)c2ccncc2)nc(N2CCCCC2)n1 | 3.12 µg/mL (≈ 8.75 µM) | Activity [2]: Non-toxic; Activity (Vero): Non-toxic |
| CCN1CCN(c2nc(Nc3nc(SC)cc(-c4ccc(OC)c(OC)c4)n3)nc(N3CCN(CC)CC3)n2)CC1 | 12.5 µg/mL (≈ 21.5 µM) |  |
| COc1cc(-c2cc(SC)nc(Nc3nc(N4CCN(C)CC4)nc(N4CCN(C)CC4)n3)n2)cc(OC)c1OC | 12.5 µg/mL (≈ 21.5 µM) |  |
| COc1ccc(-c2cc(SC)nc(Nc3nc(NC(C)(C)C)nc(NC(C)(C)C)n3)n2)cc1OC | 6.25 µg/mL (≈ 12.5 µM) |  |
| CCNc1nc(NCC)nc(N2CCCc3ccccc32)n1 | > 12.5 µg/mL |  |
| CCCNC1COCCN1c1cc(-c2cc(OC)c(OC)c(OC)c2)nc(N)n1 (stereo not drawn) | > 12.5 µg/mL |  |
| CN(C)CCNc1nc(NCCN(C)C)nc(N2CCCc3ccccc32)n1 | > 12.5 µg/mL |  |
| CC(C)(C)Nc1nc(NNC(=O)c2ccncc2)nc(N2CCCCC2)n1 | 6.25 µg/mL (≈ 16.9 µM) |  |
| COc1ccc(-c2cc(SC)nc(Nc3nc(N4CCN(C)CC4)nc(N4CCN(C)CC4)n3)n2)cc1OC | > 12.5 µg/mL |  |
| CCNC1CN(c2nc(Nc3nc(SC)cc(-c4ccc(OC)c(OC)c4)n3)nc(N3CCOC(NCC)C3)n2)CCO1 (stereo not drawn) | > 12.5 µg/mL |  |
| O=C(NNc1nc(N2CCCCC2)nc(N2CCc3ccccc3C2)n1)c1ccncc1 | 3.12 µg/mL (≈ 7.25 µM) | Activity [2]: Toxic; Activity (Vero): Non-toxic |
| CC(C)Nc1nc(NNC(=O)c2ccncc2)nc(Nc2ccccc2)n1 | 6.25 µg/mL (≈ 17.2 µM) |  |
| CCNC1CN(c2nc(N3CCCCC3)nc(N3CCOC(NCC)C3)n2)CCO1 (stereo not drawn) | > 12.5 µg/mL |  |
| NN(C(=O)c1ccncc1)c1nc(Nc2ccccc2)nc(N(N)C(=O)c2ccncc2)n1 | > 12.5 µg/mL |  |
| CC(C)(C)Nc1nc(N2CCc3ccccc3C2)nc(N2CCc3ccccc3C2)n1 | > 12.5 µg/mL |  |
| COc1ccc(-c2cc(SC)nc(Nc3nc(N4CCOCC4)nc(N4CCOCC4)n3)n2)cc1OC | > 12.5 µg/mL |  |
| CCCNC1COCCN1c1nc(N2CCCc3ccccc32)nc(N2CCCc3ccccc32)n1 (stereo not drawn) | > 12.5 µg/mL |  |
| COc1ccc(-c2cc(SC)nc(Nc3nc(N4CCCCC4)nc(N4CCCCC4)n3)n2)cc1OC | > 12.5 µg/mL |  |
| COc1cc(-c2cc(N3CCN(C)CC3)nc(N)n2)cc(OC)c1OC | > 12.5 µg/mL |  |
| CC(C)(C)Nc1nc(NNC(=O)c2ccncc2)nc(N2CCCc3ccccc32)n1 | 3.12 µg/mL (≈ 7.46 µM) |  |
| CCN(CC)CCNc1nc(NCCN(CC)CC)nc(Nc2nc(SC)cc(-c3ccc(OC)c(OC)c3)n2)n1 | 6.25 µg/mL (≈ 10.7 µM) |  |
| COc1ccc(-c2cc(SC)nc(Nc3nc(NC(C)C)nc(NC(C)C)n3)n2)cc1OC | 12.5 µg/mL (≈ 26.6 µM) |  |
| CC(C)(C)Nc1nc(NC(C)(C)C)nc(N2CCCc3ccccc32)n1 | > 12.5 µg/mL |  |
| COc1cc(-c2cc(N3CCCCC3)nc(N)n2)cc(OC)c1OC | > 12.5 µg/mL |  |

| Compound | MIC [1] | other results |
| --- | --- | --- |
| CC(C)Nc1nc(NNC(=O)c2ccncc2)nc(N2CCCc3ccccc32)n1 | 3.12 µg/mL (≈ 7.71 µM) | Activity [2]: Non-toxic; Activity (Vero): Non-toxic |
| COc1cc(-c2cc(SC)nc(Nc3nc(NC(C)(C)C)nc(NC(C)(C)C)n3)n2)cc(OC)c1OC | 3.12 µg/mL (≈ 5.9 µM) | Activity [2]: Toxic; Activity (Vero): Non-toxic |
| c1ccc2c(c1)CCN(c1nc(N3CCOCC3)nc(N3CCc4ccccc4C3)n1)C2 | > 12.5 µg/mL |  |
| CC(C)(C)Nc1nc(NNC(=O)c2ccncc2)nc(N2CCc3ccccc3C2)n1 | 3.12 µg/mL (≈ 7.46 µM) | Activity [2]: Toxic; Activity (Vero): Non-toxic |
| COc1cc(-c2cc(N3CCOCC3)nc(N)n2)cc(OC)c1OC | > 12.5 µg/mL |  |
| CCCNC1COCCN1c1nc(N2CCc3ccccc3C2)nc(N2CCc3ccccc3C2)n1 (stereo not drawn) | > 12.5 µg/mL |  |
| CN1CCN(c2nc(N3CCc4ccccc4C3)nc(N3CCc4ccccc4C3)n2)CC1 | 6.25 µg/mL (≈ 14.2 µM) |  |
| O=C(NNc1nc(Nc2ccccc2)nc(N2CCOCC2)n1)c1ccncc1 | 1.56 µg/mL (≈ 3.98 µM) | Activity [2]: Non-toxic; Activity (Vero): Non-toxic |
| O=C(NNc1nc(Nc2ccccc2)nc(NC2CCCCC2)n1)c1ccncc1 | 6.25 µg/mL (≈ 15.5 µM) |  |
| c1ccc2c(c1)CCCN2c1nc(N2CCOCC2)nc(N2CCCc3ccccc32)n1 | > 12.5 µg/mL |  |
| CCNC1CN(c2nc(N3CCc4ccccc4C3)nc(N3CCc4ccccc4C3)n2)CCO1 (stereo not drawn) | 3.12 µg/mL (≈ 6.62 µM) | Activity [2]: Toxic; Activity (Vero): Non-toxic |
| CCCCNc1nc(NNC(=O)c2ccncc2)nc(N2CCCc3ccccc32)n1 | 6.25 µg/mL (≈ 14.9 µM) |  |
| CCCCNc1nc(NNC(=O)c2ccncc2)nc(Nc2ccccc2)n1 | 6.25 µg/mL (≈ 16.5 µM) |  |
| O=C(NNc1nc(Nc2ccccc2)nc(N2CCCCC2)n1)c1ccncc1 | > 12.5 µg/mL |  |
| CC(C)Nc1nc(NC(C)C)nc(N2CCCCC2)n1 | 12.5 µg/mL (≈ 44.9 µM) |  |
| CCN(CC)CCNc1nc(NCCN(CC)CC)nc(N2CCCCC2)n1 | > 12.5 µg/mL |  |
| CCN(CC)CCNc1nc(N)nc(Nc2nc(SC)cc(-c3cc(OC)c(OC)c(OC)c3)n2)n1 | > 12.5 µg/mL |  |
| CCCCNc1nc(NNC(=O)c2ccncc2)nc(N2CCCCC2)n1 | 3.12 µg/mL (≈ 8.42 µM) | Activity [2]: Non-toxic; Activity (Vero): Non-toxic |
| CCNC1CN(c2nc(N3CCCc4ccccc43)nc(N3CCCc4ccccc43)n2)CCO1 (stereo not drawn) | > 12.5 µg/mL |  |
| CCN(CC)CCNc1cc(-c2cc(OC)c(OC)c(OC)c2)nc(N)n1 | > 12.5 µg/mL |  |
| CC(C)Nc1nc(NNC(=O)c2ccncc2)nc(N2CCc3ccccc3C2)n1 | 3.12 µg/mL (≈ 7.71 µM) | Activity [2]: Non-toxic; Activity (Vero): Non-toxic |
| COc1cc(-c2cc(SC)nc(Nc3nc(N4CCCCC4)nc(N4CCCCC4)n3)n2)cc(OC)c1OC | 6.25 µg/mL (≈ 11.3 µM) |  |
| CC(C)Nc1nc(NC(C)C)nc(N2CCCc3ccccc32)n1 | > 12.5 µg/mL |  |
| CCNC1CN(c2cc(-c3cc(OC)c(OC)c(OC)c3)nc(N)n2)CCO1 (stereo not drawn) | > 12.5 µg/mL |  |
